This note sets out measurements from ChEMBL document CHEMBL2440007, “Design, synthesis and biological evaluation of N2,N4-disubstituted-1,1,3-trioxo-2H,4H-pyrrolo[1,2-b][1,2,4,6]thiatriazine derivatives as HIV-1 NNRTIs” (Bioorg Med Chem, 2013).

Series [1] can be described thus: Selectivity index, ratio of CC50 for human MT4 cells to EC50 for HIV-1 3B infected in human MT4 cells. The following applies: read-out: Ratio CC50/EC50. It is filed as toxicity, cell-based. The method in brief: (§1)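 Ratio CC50/EC50. Both values come from MTT viability of MT-4 cells read 5 days after infection with HIV-1 IIIB or HIV-2 ROD, or after mock infection for CC50.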

Series [2] in a line: Cytotoxicity against human MT4 cells after 5 days by MTT assay. The format is cell-based. In a few lines: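 Mock-infected MT-4 cells (6 × 10⁵ cells/mL) were exposed to serial fivefold compound dilutions. Viability was measured by MTT after 5 days.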
On the technique in general: Formazan colour is commonly taken as a measure of viable cells.

The test system of series [3] is Human immunodeficiency virus 1. In words: Antiviral activity against HIV1. The format is functional, organism-based.
Series [4] is described as follows: Selectivity index, ratio of CC50 for human MT4 cells to EC50 for HIV-2 ROD infected in human MT4 cells. The format is toxicity, cell-based. Conditions: read-out: Ratio CC50/EC50. The method in brief:
as §1

The test system of series [5] is Human immunodeficiency virus 2. The series is described as follows: Antiviral activity against HIV2 ROD infected in human MT4 cells assessed as protection against viral-induced cytotoxicity after 5 days by MTT assay. The format is functional, organism-based. The following applies: Human immunodeficiency virus 2, ISOLATE ROD, MT4, 120 h. In a few lines: (§2)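 MT-4 cells were infected with HIV-1 IIIB or HIV-2 ROD stock at 100–300 CCID50 and exposed to serial fivefold compound dilutions, with untreated virus-infected and mock-infected controls. Cell viability was read by MTT after 5 days.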

Series [6] concerns Human immunodeficiency virus 1. The series is described as follows: Antiviral activity against HIV1 3B infected in human MT4 cells assessed as protection against viral-induced cytotoxicity after 5 days by MTT assay. It is filed as functional, organism-based. Conditions: Human immunodeficiency virus 1, 3B, MT4, 120 h. In a few lines: as §2
The target of series [7] is Human immunodeficiency virus type 1 reverse transcriptase (Human immunodeficiency virus 1, UniProt Q72547). The series is described as follows: Inhibition of HIV1 reverse transcriptase assessed as inhibition of biotinylated dUTP incorporation after 1 hr by ELISA. In a few lines:
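Kit-based colorimetric ELISA. HIV-1 RT was incubated with template and DIG-dUTP, biotin-dUTP and dTTP, with or without inhibitor, for 1 h at 37 °C. Product was captured on streptavidin plates for 1 h at 37 °C, then anti-DIG-POD for 1 h at 37 °C, and ABTS was developed at 25 °C. A405 was read and percent inhibition calculated.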
For orientation: ELISA stands for enzyme-linked immunosorbent assay.

Molecules are shown by their SMILES. Where only a bound is given, the exact number is not on record here.

What is called CC50 is the concentration giving 50% cytotoxicity. As a reminder, the EC50 is the concentration needed to bring the measured effect to its halfway point. One may read the IC50 as the concentration needed to halve the response being measured.

With `N#CCN1C(=O)N(Cc2ccccc2)S(=O)(=O)c2cscc21`, in series [1], the selectivity ratio came out at 559. Besides, in series [2], the CC50 at 120 h turned out to be 503 µM.
Consider `O=C1N(Cc2ccccc2Cl)c2cscc2S(=O)(=O)N1Cc1ccccc1`, for which the selectivity ratio in series [1] was over 119. The compound also registered a CC50 at 120 h in series [2] of over 119 µM. The same compound returned an EC50 in series [3] of 0.01 µM.
`C=CCN1C(=O)N(Cc2ccccc2)S(=O)(=O)n2cccc21`: the selectivity ratio was under 1 in series [4] and over 1 in series [1]. Also, the EC50 in series [5] and in series [6] was over 802 µM each time. The compound further displayed a CC50 at 120 h in series [2] of over 802 µM.
In turn, `Cn1ncc2c1N(Cc1ccccc1Cl)S(=O)(=O)N(Cc1ccccc1)C2=O` had an EC50 in series [3] of over 20 µM.
Take `Cn1ncc2c1S(=O)(=O)N(Cc1ccccc1)C(=O)N2Cc1ccccc1Cl`: the EC50 in series [3] was over 300 µM.
With `CC(C)=CCN1C(=O)N(Cc2ccccc2)S(=O)(=O)n2cccc21`, the selectivity ratio in series [4] is under 1; in series [1], 9. Further, the EC50 in series [5] is over 226 µM; in series [6], 25 µM. This compound yielded a CC50 at 120 h in series [2] of 226 µM.
As for `O=C1N(Cc2ccccc2)c2cccn2S(=O)(=O)N1Cc1cccc(F)c1`, the selectivity ratio in series [4] was determined as 1; in series [1], 6. Also, the values for the EC50 in series [5] and in series [6] were over 324 µM and 52 µM, respectively. In series [2], this compound showed a CC50 at 120 h of 288 µM.
For the compound `N#Cc1ccccc1CN1C(=O)N(Cc2cccc(F)c2)S(=O)(=O)n2cccc21`, the IC50 in series [7] was determined as 58.3 µM. The selectivity ratio was 1 in series [4] and over 55 in series [1]. For the same compound, the EC50 in series [5] is over 305 µM; in series [6], 5.6 µM. Also, the CC50 at 120 h in series [2] is over 305 µM.
Turning to `O=C1N(Cc2ccccc2Cl)c2cccn2S(=O)(=O)N1Cc1cccc(F)c1`, the selectivity ratio is under 1 in series [4] and 21 in series [1]. Moreover, the EC50 was over 262 µM in series [5] and 11 µM in series [6]. Further, in series [2], the CC50 at 120 h is 231 µM.
Consider `O=C1N(Cc2ccccc2Br)c2cccn2S(=O)(=O)N1Cc1cccc(F)c1`, for which the selectivity ratio was 1 in series [4] and over 9 in series [1]. The figures for the EC50 in series [5] and in series [6] were over 269 µM and 29 µM, respectively. The compound further yielded a CC50 at 120 h in series [2] of over 269 µM.
For `O=C1N(Cc2cccc(Cl)c2)c2cccn2S(=O)(=O)N1Cc1cccc(F)c1`, the selectivity ratio was under 1 in series [4] and 29 in series [1]. For the same compound, the EC50 in series [5] is over 212 µM; in series [6] it was 7.2 µM. The compound also displayed a CC50 at 120 h in series [2] of 208 µM.
Turning to `O=C1N(Cc2ccc(Cl)cc2Cl)c2cccn2S(=O)(=O)N1Cc1cccc(F)c1`, the figures for the selectivity ratio in series [4] and in series [1] were 1 and under 1, respectively. Moreover, the results for the EC50 in series [5] and in series [6] were over 275 µM and over 249 µM, respectively. In series [2], this compound gave a CC50 at 120 h of 249 µM.
The corresponding values for `N#CCN1C(=O)N(Cc2cccc(F)c2)S(=O)(=O)n2cccc21` are under 1, 5, over 187 µM, 34 µM and 172 µM.
The corresponding values for `N#Cc1ccccc1CN1C(=O)N(Cc2cccc(Cl)c2)S(=O)(=O)n2cccc21` are 1, over 33, over 293 µM, 8.9 µM and over 293 µM.
Consider `O=C1N(Cc2ccc(Cl)cc2Cl)c2cccn2S(=O)(=O)N1Cc1cccc(Cl)c1`, for which the selectivity ratio in series [4] is 1; in series [1], under 1. In addition, the EC50 is over 265 µM in series [5] and over 251 µM in series [6]. Further, the half-maximal cytotoxic concentration (CC50) at 120 h in series [2] turned out to be 251 µM.
`O=C1N(Cc2ccccc2Cl)c2cccn2S(=O)(=O)N1Cc1cccc(Br)c1`: the selectivity ratio is 1 in series [4] and over 14 in series [1]. Besides, the EC50 in series [5] is over 260 µM; in series [6] it was 18 µM. The same compound showed a CC50 at 120 h in series [2] of over 260 µM.
Consider `O=C1N(Cc2ccc(Cl)cc2Cl)c2cccn2S(=O)(=O)N1Cc1cccc(Br)c1`, for which the selectivity ratio in series [4] turned out to be 1. In addition, the EC50 in series [5] and in series [6] was over 243 µM in each case. In series [2], this compound displayed a CC50 at 120 h of over 243 µM.
As to `O=C1N(Cc2ccccc2)c2cccn2S(=O)(=O)N1Cc1ccccc1`, the selectivity ratio in series [4] is under 1; in series [1], 5. Further, the EC50 was over 267 µM in series [5] and 43 µM in series [6]. In series [2], this compound gave a CC50 at 120 h of 196 µM.
`N#Cc1ccccc1CN1C(=O)N(Cc2ccccc2)S(=O)(=O)n2cccc21`: the IC50 in series [7] was 56.9 µM. The selectivity ratio was 1 in series [4] and over 63 in series [1]. Moreover, the EC50 in series [5] is over 318 µM; in series [6], 5.1 µM. The compound further returned a CC50 at 120 h in series [2] of over 318 µM.
Turning to `N#Cc1cccc(CN2C(=O)N(Cc3ccccc3)S(=O)(=O)n3cccc32)c1`, the selectivity ratio in series [4] is 1; in series [1], over 49. Moreover, the figures for the EC50 in series [5] and in series [6] were over 318 µM and 6.5 µM, respectively. Moreover, the CC50 at 120 h in series [2] was over 318 µM.
For the compound `O=C1N(Cc2ccccc2Cl)c2cccn2S(=O)(=O)N1Cc1ccccc1`, the selectivity ratio in series [4] is 1; in series [1], 12. Further, the EC50 was over 311 µM in series [5] and 23 µM in series [6]. In series [2], this compound came in with a CC50 at 120 h of 291 µM.
The corresponding values for `O=C1N(Cc2ccccc2Br)c2cccn2S(=O)(=O)N1Cc1ccccc1` are under 1, 8, over 226 µM, 30 µM and 226 µM.
On to `O=C1N(Cc2cccc(Cl)c2)c2cccn2S(=O)(=O)N1Cc1ccccc1`, for which the selectivity ratio was under 1 in series [4] and 5 in series [1]. Also, the EC50 in series [5] was over 239 µM; in series [6], 40 µM. The compound also yielded a CC50 at 120 h in series [2] of 196 µM.
Turning to `O=C1N(Cc2ccc(Cl)cc2Cl)c2cccn2S(=O)(=O)N1Cc1ccccc1`, the selectivity ratio in series [4] and in series [1] was under 1 throughout. Moreover, the figures for the EC50 in series [5] and in series [6] were over 273 µM and over 218 µM, respectively. Further, the CC50 at 120 h in series [2] turned out to be 218 µM.
For the compound `O=C1N(Cc2ccc(F)cc2)c2cccn2S(=O)(=O)N1Cc1ccccc1`, the selectivity ratio in series [4] and in series [1] was under 1 each time. Further, the EC50 was over 150 µM in series [5] and over 190 µM in series [6]. This compound displayed a CC50 at 120 h in series [2] of 150 µM.
Consider `Cc1ccc(CN2C(=O)N(Cc3ccccc3)S(=O)(=O)n3cccc32)cc1`, for which the selectivity ratio in series [4] and in series [1] was under 1 in each case. Further, the EC50 in series [5] and in series [6] was over 241 µM each time. The compound further registered a CC50 at 120 h in series [2] of 241 µM.
Turning to `N#CCN1C(=O)N(Cc2ccccc2)S(=O)(=O)n2cccc21`, the selectivity ratio in series [4] and in series [1] was under 1 each time. Further, the results for the EC50 in series [5] and in series [6] were over 180 µM and over 187 µM, respectively. This compound also registered a CC50 at 120 h in series [2] of 180 µM.
With `O=C1N(C/C=C/c2ccccc2)c2cccn2S(=O)(=O)N1Cc1ccccc1`, the selectivity ratio in series [4] was found to be 1. The EC50 in series [5] and in series [6] was over 318 µM each time. This compound showed a CC50 at 120 h in series [2] of over 318 µM.
For the compound `Nc1ccn([C@@H]2CS[C@H](CO)O2)c(=O)n1` [LAMIVUDINE], the selectivity ratio was over 15 in series [4] and over 47 in series [1]. Also, the EC50 worked out at 5.9 µM in series [5] and 1.8 µM in series [6]. In series [2], this compound registered a CC50 at 120 h of over 87 µM.
As to `Cc1ccnc2c1NC(=O)c1cccnc1N2C1CC1` [NEVIRAPINE], the CC50 at 120 h in series [2] was over 15 µM.
For the compound `Nc1ccn([C@H]2CC[C@@H](CO)O2)c(=O)n1` [ZALCITABINE], in series [1], the selectivity ratio is over 68. Also, in series [2], the CC50 at 120 h was over 95 µM.
